Screening results as filed in PubChem.
ABCB1 inh – blocks JC-1 efflux by human ABCB1 transporter; P08183; CCRF-Adr cells, flow cytometry; inhibition, % at 6.6 µM; 0.067% of 190,000 active; in the data active = inhibition above about 40%;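 also: higher value means more JC-1 retained so stronger ABCB1 efflux block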
ABCG2 inh – human ABCG2 inhibition, ABCB1 as counter-screen; Q9UNQ0; IgMXP3 cells, JC-1 efflux, flow cytometry; inhibition, % at 6.6 µM; 0.1% of 190,000 active; AID 1325;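 active = inhibition above 80%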
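Test system: IgMXP3 (ABCG2) plus far-red-tagged CCRF-Adr (ABCB1) cells. Reagent: JC-1 dye as substrate. Timing: 10 min exposure at 25 °C with rotation, no wash. Measured by: flow cytometric JC-1 green MFI at 530 nm. Read-out: percent efflux inhibition, scaled nicardipine 100% to DMSO 0%. Control set: nicardipine and DMSO wells.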
PKD1 kinase inh – PKD1 (human) kinase inhibition. Q15139. PKD1 kinase fluorescence polarization assay. inhibition, % (concentration not given with the values). 0.056% of 200,000 active. AID 797; in the data active = inhibition above about 50%
TNAP act hi DEA – activators of human TNAP at high phosphate acceptor concentration; P05186; purified TNAP, CDP-star luminescence, 1 M DEA, 30 min; stronger effect = higher value; 0 = EDTA background, 1 = DMSO-only activity; activation factor at 20 µM; 200,000 tested, under 10 active;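 active = activation factor at least 2 at 20 µM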
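Dosing: 20 µM single point. System: human TNAP. Amount: TNAP 1/800 final. Incubation: 30 min, room temperature. Read-out: TNAP activation factor scaled between EDTA and DMSO control wells. Signal: luminescence from CDP-star hydrolysis. Medium: 1 M DEA, pH 9.8, Mg2+, Zn2+. Control set: EDTA negative control, DMSO positive control.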
TNAP inh hi DEA – TNAP (human) inhibition, high acceptor; P05186; 0.03% of 200,000 active; AID 1135; purified TNAP, CDP-star luminescence, 1 M DEA; inhibition, % at 20 µM;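 active = over 50% inhibition of tissue-nonspecific alkaline phosphatase at 20 µM in the single-dose screen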
TNAP inh no acc – blocks human TNAP activity with no phosphate acceptor present; 0.26% of 200,000 active; purified TNAP, CDP-star luminescence, 30 min; AID 1012; inhibition, % at 20 µM;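 active = tissue-nonspecific alkaline phosphatase inhibition above about 50% at 20 µM in the single-dose screen, limit read from the data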
Of the large screens only hits and unclear results are named; the others gave an inactive call. An excerpt weighted towards active compounds, which were near 0.48% of everything screened.

Cc1ccc(N=C2NC(=O)/C(=C/C=C/c3ccco3)S2)cc1	none
c1ccc2c(-c3[nH]ncc3CNCCCn3ncc4ccccc43)cccc2c1	none
CN(Cc1cnn(C)c1)Cc1nc(C(c2ccccc2)c2ccccc2)no1	none
O=C(N/N=C/c1cccc(O)c1)c1cc(-c2ccc3c(c2)OCO3)n[nH]1	TNAP inh no acc 95
COc1ccc(-c2[nH]nc3oc(=O)cc(C)c23)cc1	TNAP inh no acc 90
O=C(C1CCN(Cc2cn[nH]c2-c2ccc(F)cc2F)CC1)N1CCOCC1	TNAP inh no acc 51
O=C(Cn1cc([N+](=O)[O-])nc1[N+](=O)[O-])N1CCN(c2ccccc2)CC1	none
CN1CCN(Cc2cn[nH]c2-c2ccc(F)cc2F)[C@@H](c2ccccc2)C1	none
CS(=O)(=O)Nc1ccc(C2=NN(S(C)(=O)=O)C(c3ccc4c(c3)OCO4)C2)cc1 (configuration not stated)	none
Nc1nc(-c2cccnc2)nn1C(=O)c1ccc(Cl)cc1	none
CC1C(=O)NN=C1C(=O)N/N=C\c1ccc(O)cc1O (configuration not stated)	TNAP inh no acc 72.5
COc1ccc(-c2[nH]ncc2CN2CCC(C(=O)N3CCOCC3)CC2)c(F)c1	TNAP inh no acc 68
Cc1cc(=O)oc2n[nH]c(-c3ccccc3)c12	TNAP inh no acc 92
CCOC(=O)c1c2c3c(cccc3[nH]c1=O)C(=O)c1ccccc1-2	none
Cc1ccccc1C(=O)NNC(=O)CSc1nc(-c2ccccc2)cc(=O)[nH]1	TNAP inh no acc 74.9
CCC(=O)n1nc(-c2ccc(Cl)cc2)nc1N	TNAP inh no acc 59
O=C1NCCc2c1[nH]c1ccc([N+](=O)[O-])cc21	none
CCC(=O)Nc1nnc(SCc2ccccc2F)s1	none
CC1(C)Oc2ccc3ccc(=O)oc3c2-c2cn[nH]c21	PKD1 kinase inh 89.9
COCCNC(=S)N/N=C1\CC(C)CC(C)(C)C1 (configuration not stated)	none
CC(NC(=O)CCCn1cc([N+](=O)[O-])cn1)c1ccccc1 (configuration not stated)	none
Cc1ccccc1OCc1nnc2c3cnn(C)c3ncn12	TNAP inh no acc 55.4
CC1(C)Oc2ccc3ccc(=O)oc3c2-c2cnoc21	none
O=C1CC(c2ccc(F)cc2)Sc2nc(C34CC5CC(CC(C5)C3)C4)nn21 (configuration not stated)	TNAP inh no acc 86
O=C(O)C1Nc2c(O)cc(Cl)c([N+](=O)[O-])c2C2C=CCC12 (configuration not stated)	TNAP inh no acc 65
C/C(=N\NC(=O)c1ccccc1)c1cc2cc([N+](=O)[O-])ccc2oc1=O	TNAP inh hi DEA 58.5
COc1ccc(-c2cc(-c3ccc(OC)cc3)[nH]n2)cc1	TNAP inh no acc 66.5
O=C(CSc1nc2ncccc2[nH]1)c1ccc(F)cc1	TNAP inh no acc 54
O=C(O)c1cc(-c2ccc(Cl)cc2)n[nH]1	TNAP inh no acc 83.0
CCOC(=O)c1cc(-c2cccc([N+](=O)[O-])c2)n[nH]1	TNAP inh no acc 62
CCOC(=O)C1C(=O)Nc2nc(C)nn2C1c1ccccc1 (configuration not stated)	none
CC1CCC(NC(=O)C2CC(=O)N(c3ccc4c(c3)OCCO4)C2)CC1 (configuration not stated)	none
Cc1c2cc(O)c(=O)cc-2oc2cc(O)c(O)cc12	ABCB1 inh 47, TNAP inh no acc 57
C#CCNC(=O)C1=C[C@H](c2ccc(C(F)(F)F)cc2)C[C@H](OCCCCO)O1	none
CC(C)(C)c1nc2ccccc2c2nnc(SCC(=O)Nc3nc4ccccc4s3)n12	TNAP inh hi DEA 51.5
CN(CCc1ccccn1)C(=O)CCC1CCCN(C(=O)c2n[nH]c3c2CCCC3)C1 (configuration not stated)	TNAP inh no acc 70
Cc1ccccc1OCc1nc2ccccc2c(=O)n1N	none
Nc1nc(-c2ccc(Cl)cc2)nn1C(=O)c1cccnc1	TNAP inh no acc 58
CC1CC(=O)C2=C(C1)Nc1nc3ccccc3n1C2c1cccnc1 (configuration not stated)	TNAP inh no acc 53
O=C(Nc1cccc(NC(=O)c2ncn[nH]2)c1)c1cccc(Cl)c1	none
O=C1NC(=Nc2ccccc2)S/C1=C\C=C\c1ccco1	TNAP inh no acc 56
O=[N+]([O-])c1cc(-c2n[nH]c(-c3ccccc3)n2)cc([N+](=O)[O-])c1	none
Cc1ccc(C(=O)N/N=C/c2ccc3c(c2)OCO3)o1	none
CCOc1ccc(-c2cc(C(=O)NN)[nH]n2)cc1	TNAP inh no acc 67.0
Cc1cc(C)c(C#N)c(SCC(=O)c2cc(C)n(CCc3ccccc3)c2C)n1	none
OCCCC1CCCN(Cc2cn[nH]c2-c2ccc(F)cc2F)C1 (configuration not stated)	TNAP inh no acc 53
CCOCCCNC(=O)C(NC(=O)Cc1c[nH]c2ccccc12)c1ccccc1 (configuration not stated)	none
CC1=Nc2ccccc2/C1=C\c1nc(-c2ccccc2)oc1O	none
C/C(N)=C(/C#N)C(=O)CSc1n[nH]c(-c2cccs2)n1	TNAP inh no acc 62.4
CSc1ccc(CN2C(=O)NC3(CCCCC3)C2=O)cc1	none
COCC(=O)N1CCCC(C(=O)c2ccc(-c3ccccc3)c(F)c2)C1 (configuration not stated)	none
C/C(=N\NC(=O)CN(c1ccc(Oc2ccccc2)cc1)S(C)(=O)=O)C(C)(C)C	none
CCOc1ccc(-c2cc(C)n3nc(C(N)=O)cc3n2)cc1	none
CCOC(=O)c1sc(=NC(=O)c2ccccc2)n(C)c1C	none
COc1ccc(-c2[nH]ncc2CNCc2cc(C)n(C)n2)c(F)c1	TNAP inh no acc 68.3
Cc1cc(C)cc(N(C(=O)c2sc(C)nc2C)C(C(=O)NC(C)(C)C)c2ccncc2)c1 (configuration not stated)	none
O=C(N/N=C/c1ccc(O)cc1)c1cc(-c2ccc3c(c2)OCO3)n[nH]1	TNAP inh no acc 91
O=C(O)c1cc(C(=O)C2CCCCC2)c[nH]1	PKD1 kinase inh 111.9
CCn1c(SCC(=O)Nc2sc3c(c2C#N)CCC(C(C)(C)C)C3)nnc1-c1ccco1 (configuration not stated)	none
CCNC(=O)C12CCC(C)(C(=O)O1)C2(C)C (configuration not stated)	none
c1csc(-c2noc(CN3CCc4sccc4C3)n2)c1	none
O=C(O)c1cc(C(=O)C2CC2)c[nH]1	none
N=C(N)SCc1cn2ccccc2n1	TNAP inh no acc 59
O=C1CN(C(=O)c2cc3ccccc3oc2=O)C(c2ccc(F)cc2)c2cc(Br)ccc2N1 (configuration not stated)	none
Nc1nc2ccccc2n1/N=C/c1ccc(-c2ccccc2)o1	none
